Reference: ChEMBL document CHEMBL2440094, “Thiazolidinone-peptide hybrids as dengue virus protease inhibitors with antiviral activity in cell culture” (J Med Chem, 2013)
Activity calls are given as the source filed them. No cut-off for these calls is given here. Square brackets hold non-standard residues; d marks the D form. Peptide text beside a SMILES is read from it. * marks the point of attachment. Nle = CCCC[C@H](N)C(=O)O; Bz = O=C(c1ccccc1)*

Experiments:
Dengue virus [1] = assay: Inhibition of Dengue virus NS2B-NS3 protease expressed in Escherichia coli BL 21 (DE3) using Abz-Nle-Lys-Arg-Arg-Ser-3-(NO2)Tyr as substrate at 50 uM after 15 mins
[2] = molecular target: Prothrombin (Homo sapiens) (UniProt P00734); assay: Inhibition of thrombin (unknown origin) using Boc-Val-Pro-Arg-AMC as substrate at 25 uM after 10 mins by continuous fluorimetric assay
In short: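 Thrombin (10 nM) preincubated 15 min with inhibitor (25 μM final) in 50 mM Tris-HCl pH 7.5, 150 mM NaCl, 0.05% Tween 20. Boc-Val-Pro-Arg-AMC then added to 50 μM (Km 16 μM). Fluorescence (ex 355 nm, em 460 nm) followed for 10 min as slope. Triplicate; percent inhibition versus no-inhibitor control.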

Huh-7 = assay: Cytotoxicity against human HuH7 cells at <50 uM after 48 hrs by firefly reporter assay; format: cell-based; settings: huh-7, 48 h
In short: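 Uninfected Huh-7 cells stably expressing firefly luciferase, seeded 5000/well and incubated overnight at 37 °C. Compound added at 1.56–50 μM, plus 100, 200 and 400 μM, then incubated as for infected cells (further 48 h after the 4 h point). Firefly luminescence read with 70 μM luciferin and 2 mM ATP. Mean of three wells as percent of DMSO control.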

dengue virus type 2 [3] = assay: Antiviral activity against Dengue virus 2 infected in human Huh-7 cells assessed as inhibition of virus-induced plaque formation at 50 uM after 48; format: functional, organism-based
In short: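 Huh-7 cells seeded in 12-well plates and pretreated with compound (50 μM) for 4 h. Infected for 1 h with dengue reporter virus (MOI 5) in the presence of compound, then medium replaced with compound-containing DMEM. Supernatant harvested at 48 h and filtered. Titer determined by plaque assay on Vero cells. Mean ± SD of three independent experiments.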

dengue virus type 2 [4] = assay: Antiviral activity against Dengue virus 2 infected in human Huh-7 cells assessed as inhibition of viral replication after 48 hrs by luciferase reporter gene assay; format: functional, organism-based; settings: Huh-7, 48 h
In short: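 Huh-7 cells seeded 5000/well, incubated overnight at 37 °C, then given compound (1.56–50 μM final, 2-fold series in DMEM with 10% FCS). Dengue 2 renilla luciferase reporter virus (MOI 10) added 4 h later. After 48 h at 37 °C, cells lysed and renilla luminescence read with coelenterazine. At least four wells per concentration, expressed relative to DMSO control. EC50 by nonlinear regression.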

West Nile virus = assay: Inhibition of West Nile virus NS2B-NS3 protease expressed in Escherichia coli BL 21 (DE3) using Abz-Gly-Leu-Lys-Arg-Gly-Gly-3-(NO2)Tyr as substrate at 50 uM after 15 mins
[5] = Permeability of the compound by PAMPA; format: ADME; settings: read-out: permeability
In short: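 PAMPA with precoated trilayer lipid/oil/lipid membranes, donor wells holding 200 μM compound in PBS pH 7.4 (2% DMSO final), in triplicate. Incubated 5 h at room temperature. Donor and acceptor concentrations determined by UV plate reader or HPLC-UV against calibration curves. Pe and mass retention R calculated.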

[6] = Inhibition of Dengue virus NS2B-NS3 protease expressed in Escherichia coli BL 21 (DE3) using Abz-Nle-Lys-Arg-Arg-Ser-3-(NO2)Tyr as substrate after 15 mins
[7] = Inhibition of Dengue virus NS2B-NS3 protease expressed in Escherichia coli BL 21 (DE3) using Abz-Nle-Lys-Arg-Arg-Ser-3-(NO2)Tyr as substrate assessed as enzyme-substrate-inhibitor complex by Cornish-Bowden plot analysis
In short: (§1)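 DEN2 NS2B–NS3 FRET assay run at inhibitor 0–6 μM (prior-series compounds 5–50 μM) and substrate 50, 100, 150 and 200 μM, in triplicate, with inner-filter correction. Ki from Dixon plots (1/v vs [I]) and Ki′ from Cornish-Bowden plots (S/v vs [I]). Inhibition mode assigned from these plots.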

Dengue virus [8] = assay: Competitive inhibition of Dengue virus NS2B-NS3 protease expressed in Escherichia coli BL 21 (DE3) using Abz-Nle-Lys-Arg-Arg-Ser-3-(NO2)Tyr as substrate by Cornish-Bowden plot analysis; in short: as §1
[9] = Inhibition of Dengue virus NS2B-NS3 protease expressed in Escherichia coli BL 21 (DE3) using Abz-Nle-Lys-Arg-Arg-Ser-3-(NO2)Tyr as substrate assessed as enzyme-inhibitor complex by Cornish-Bowden plot analysis; settings: in the assay text read “Dixon plot” for “Cornish-Bowden plot”; in short: as §1

SMILES | inhibition (Dengue virus [1]) [%] | inhibition [2] | EC50 (dengue virus type 2 [4]) [µM] | inhibition (West Nile virus) [%] | Papp [5] [×10⁻⁶ cm/s] | IC50 [6] [µM] | inhibition (Dengue virus [8]) | Activity (Huh-7) | inhibition (dengue virus type 2 [3]) | Ki [7] [µM] | Ki [9] [µM]
CCCC[C@H](NC(=O)[C@H](CCCN)NC(=O)[C@H](CCCNC(=N)N)NC(=O)c1ccc(/C=C2\SC(=O)N(Cc3ccccc3)C2=O)cc1)C(N)=O | 74.5 | 14.3% | 26.8 | 45 |  |  |  | Non-toxic | inactive |  | 
CCCC[C@H](NC(=O)[C@H](CCCCN)NC(=O)[C@H](CCCNC(=N)N)NC(=O)c1ccc(/C=C/C(N)=O)cc1)C(N)=O | 84.6 | inactive |  | 15.6 |  | 6.4 | Active | Non-toxic |  | > 50 | 8.2
CCCC[C@H](NC(=O)[C@H](CCCCN)NC(=O)[C@H](CCCNC(=N)N)NC(=O)c1ccccc1)C(N)=O (Bz-Arg-Lys-[Nle]-NH2) | 68.1 | 5.5% |  | 7.7 |  | 13.3 | Active | Non-toxic |  | > 50 | 11.2
CCCC[C@H](NC(=O)[C@H](CCCCN)NC(=O)[C@H](CCCNC(=N)N)NC(=O)c1ccc(/C=C2\SC(=S)N(c3ccc(OC)cc3)C2=O)cc1)C(N)=O | 92.5 | 8.5% | 42.5 | 42.9 | 0.59 |  |  |  |  |  | 
CCCC[C@H](NC(=O)[C@H](CCCCN)NC(=O)[C@H](CCCNC(=N)N)NC(=O)c1ccc(/C=C2\SC(=O)N(Cc3ccc(C)cc3)C2=O)cc1)C(N)=O | 97.6 | 9.3% |  | 66.7 |  | 4.8 | Active |  |  | > 10 | 3.1
CCCC[C@H](NC(=O)[C@H](CCCCN)NC(=O)[C@H](CCCNC(=N)N)NC(=O)c1ccc(/C=C(\C#N)C(=O)NC2CC2)cc1)C(N)=O | 88.5 | 13.4% |  | 28 | 1.11 | 5.3 | Active | Non-toxic | inactive | > 50 | 4
CCCC[C@H](NC(=O)[C@H](CCCCN)NC(=O)[C@H](CCCNC(=N)N)NC(=O)c1ccc(/C=C2\SC(=O)N(Cc3ccc(OC)cc3)C2=O)cc1)C(N)=O | 97 | 12.3% |  | 47.2 |  | 3.3 | Active |  |  | > 10 | 2.2
CCCC[C@H](NC(=O)[C@H](CCCCN)NC(=O)[C@H](CCCNC(=N)N)NC(=O)c1cccs1)C(N)=O | 71.1 | inactive |  | 14.7 |  | 14.1 | Active | Non-toxic | inactive | > 50 | 14.5
CCCC[C@H](NC(=O)[C@H](CCCCN)NC(=O)[C@H](CCCNC(=N)N)NC(=O)/C=C/c1ccccc1)C(N)=O | 82.9 | inactive |  | 13.8 | 1.26 | 10.5 | Active | Non-toxic |  | > 50 | 6.9
CCCC[C@H](NC(=O)[C@H](CCCCN)NC(=O)[C@H](CCCNC(=N)N)NC(=O)/C=C1\SC(=S)N(Cc2ccc(OC)cc2)C1=O)C(N)=O | 40.9 | 24.7% | 26 | 15.3 |  |  |  | Non-toxic |  |  | 
CCCC[C@H](NC(=O)[C@H](CCCCN)NC(=O)[C@H](CCCNC(=N)N)NC(=O)c1ccc(/C=C2\SC(=O)N(C3CCCCC3)C2=O)cc1)C(N)=O | 98.4 | 9.1% |  | 51.1 | 1.69 | 3.4 | Active |  |  | > 10 | 2.3
CCCC[C@H](NC(=O)[C@H](CCCCN)NC(=O)[C@H](CCCNC(=N)N)NC(=O)c1cccc(/C=C2\SC(=O)N(C3CCCC3)C2=O)c1)C(N)=O | 92.4 | 13% | 53.8 | 52.9 | 1.9 |  |  |  |  |  | 

Further lines, with some results ahead:

inhibition (Dengue virus [1]) [%] | inhibition [2] | EC50 (dengue virus type 2 [4]) [µM] | inhibition (West Nile virus) [%] | Papp [5] [×10⁻⁶ cm/s] | IC50 [6] [µM] | inhibition (Dengue virus [8]) | SMILES | Activity (Huh-7) | inhibition (dengue virus type 2 [3]) | Ki [7] [µM] | Ki [9] [µM]
96 | inactive | 31.3 | 54.6 | 0.42 |  |  | C=CCN1C(=O)/C(=C/c2ccc(C(=O)N[C@@H](CCCNC(=N)N)C(=O)N[C@@H](CCCCN)C(=O)N[C@@H](CCCC)C(N)=O)cc2)SC1=S | Non-toxic |  |  | 
99.8 | inactive | 30.3 | 97.7 | 2.31 | 6.1 | Active | CCCC[C@H](NC(=O)[C@H](CCCCN)NC(=O)[C@H](CCCNC(=N)N)NC(=O)c1ccc(/C=C2\SC(=S)N(C3CCCC3)C2=O)cc1)C(N)=O |  |  | > 10 | 3.6
97.3 | 11.3% | 35.5 | 64.7 | 1.61 | 6.2 | Active | CCCC[C@H](NC(=O)[C@H](CCCCN)NC(=O)[C@H](CCCNC(=N)N)NC(=O)c1ccc(/C=C2\SC(=S)N(CCCC)C2=O)cc1)C(N)=O |  |  | > 10 | 4.7
87.1 | 13.9% | > 50 | 48.7 |  |  |  | CCCC[C@H](NC(=O)[C@H](CCCCN)NC(=O)[C@H](CCCNC(=N)N)NC(=O)c1ccc(/C=C2\SC(=S)NC2=O)cc1)C(N)=O | Non-toxic |  |  | 
89 | 14.8% | > 50 | 35 |  |  |  | CCCC[C@H](NC(=O)[C@H](CCCCN)NC(=O)[C@H](CCCNC(=N)N)NC(=O)c1ccc(/C=C2\SC(=S)N(C)C2=O)cc1)C(N)=O | Non-toxic |  |  | 
97.6 | 16.8% |  | 41.4 |  | 4.8 | Active | CCCC[C@H](NC(=O)[C@H](CCCCN)NC(=O)[C@H](CCCNC(=N)N)NC(=O)c1ccc(/C=C2\SC(=O)N(CCOC(C)=O)C2=O)cc1)C(N)=O |  |  | > 10 | 3.6
91.1 | 9.2% |  | 38.1 |  |  |  | CCCC[C@H](NC(=O)[C@H](CCCCN)NC(=O)[C@H](CCCNC(=N)N)NC(=O)c1ccc(/C=C2\SC(=O)N(C)C2=O)cc1)C(N)=O | Non-toxic |  |  | 
96.7 | 11.1% | 35.7 | 53.6 | 1.02 |  |  | CCCC[C@H](NC(=O)[C@H](CCCCN)NC(=O)[C@H](CCCNC(=N)N)NC(=O)c1ccc(/C=C2\SC(=S)N(c3ccc(Cl)cc3)C2=O)cc1)C(N)=O |  |  |  | 
84.4 | 14.5% | > 50 | 27 |  |  |  | CCCC[C@H](NC(=O)[C@H](CCCCN)NC(=O)[C@H](CCCNC(=N)N)NC(=O)c1ccc(/C=C2\SC(=O)NC2=O)cc1)C(N)=O | Non-toxic |  |  | 
100 | 18.4% | > 50 | 52.4 | 1.18 | 3.5 | Active | CCCC[C@H](NC(=O)[C@H](CCCCN)NC(=O)[C@H](CCCNC(=N)N)NC(=O)c1ccc(/C=C2\SC(=O)N(CCCC)C2=O)cc1)C(N)=O |  |  | > 10 | 3.4
